An excerpt weighted towards active compounds, which were near 5.5% of everything screened.
WT yeast gro inh – growth inhibition of WT strain, primary screen, mitochondrial fusion inhibitor project, WT and mutant strains, chemical genetic; mitochondrial fusion phenotypic screen; inhibition, % at 10 µM; hit rate 2.1% among 190,000; AID 1362, 2008; in the data active means inhibition above about 58%; tested in S. cerevisiae
Yeast growth inh – growth inhibitors of yeast BB579 in restrictive medium, primary screen, yeast lifespan-shortening project, S. cerevisiae | OD615, 48 h | inhibition, % at 10 µM | hit rate 0.51% among 140,000;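 active means inhibition above a set limit, 3 SD over the mean compound inhibition, cut at about 44% in these data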
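Assay system: S. cerevisiae DeaD strain BB579 yeast. Medium: CSMM-D restrictive synthetic medium containing dextrose (glucose). Times: 4 h cell preincubation, 48 h compound exposure, 30 °C humidified. Signal: OD615 turbidity measurement. Benchmarks: positive control amphotericin B 10 µg/mL.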
RAM network inh – inhibitors of the yeast RAM network, primary screen, dse1pr::URA3 reporter, 5-FOA selection. S. cerevisiae dse1pr::URA3 reporter, 5-FOA growth OD615, 2 d; analog-sensitive cbk1-as2 kinase mutant strain. inhibition, % at 50 µM. hit rate 1.8% among 190,000. AID 868, 2007;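 active means inhibition above a set limit, 3 SD over mean compound inhibition, cut at about 8.4% in these data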;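 further: 0% = DMSO-only wells with no growth and 100% = 10 µM 1-NA-PP1 full growth; inhibition rescues growth on 5-FOA so higher OD means more RAM inhibition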
Yeast lifespan up – compounds extending yeast replicative lifespan, primary screen, S. cerevisiae, OD615. hit rate 0.68% among 130,000. inhibition of the nicotinamide effect, % at 10 µM. S. cerevisiae growth with nicotinamide; deaD strain in restrictive glucose medium;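 active means inhibition above a set limit, placed 3 SD over the median of all compounds, cut at about 26% in these data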;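 further: 0% = nicotinamide-treated wells and 100% = cells grown without nicotinamide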
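System: Modified budding yeast, DeaD strain | Buffer or medium: Restrictive glucose medium | Also added: 1.5 mM nicotinamide | Doses: 10 µM single point, 0.25% DMSO | Schedule: 48 h compound exposure at 30 °C, humidified | Detection: Absorbance at 615 nm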
KCC2 mod – KCC2 cotransporter modulators, thallium flux, primary screen, cell-based, HEK293 KCC2, FluoZin-2 fluorescence, MLSMR; Solute carrier family 12 member 5 (Homo sapiens), Q9H2X9; KCC2 cells, thallium flux FluoZin-2 fluorescence; B-score of Tl+ flux slope (higher = more flux/activation; lower = inhibition) at 10 µM; hit rate 2.2% among 190,000;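 active means thallium flux slope and its plate-corrected score both differing from the plate sample mean at a set confidence after two filtering rounds, in either direction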;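 further: slope of fluorescence scaled to starting intensity during 10 to 20 s after thallium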
RAM efflux-def – 5-FOA growth of efflux-deficient control yeast, dose response, counter-screen for RAM network inhibitor project, S. cerevisiae, OD615. 1,200 tested, under 10 active. max inhibition, %. S. cerevisiae efflux-deficient reporter strain, 5-FOA growth OD615, 2 days. shares compounds with RAM network inh. AID 1305, 2008; call rule not given here;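 further: plate controls were vehicle for no effect and reference inhibitor for full effect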
Numbers without * were called inactive; · = no result given.

SMILES | WT yeast gro inh | Yeast growth inh | RAM network inh | Yeast lifespan up | KCC2 mod | RAM efflux-def
CCOc1ccc(-c2c(=O)n(OCc3ccc([N+](=O)[O-])cc3)c3ccccc3[n+]2[O-])cc1 | 9 | -24 | 2 | -2 | 1.6 | ·
COc1cccc(C(=O)NNC(=O)c2ccccc2-n2cccc2)c1 | 1 | · | 0 | · | 0.62 | ·
Cc1cccc(C(=O)NCc2nnc3c4ccccc4c(-c4ccccc4)nn23)c1 | 12 | -27 | 12* | 1 | -0.0089 | 4
Cc1ccc(C(=O)C(OC(=O)COc2ccccc2C)c2ccccc2)cc1 (stereo not drawn) | 6 | -16 | 14* | -20 | -0.25 | 4
COCCNCC(=O)C12CC3CC(CC(C3)C1)C2 | -41 | 0 | 1 | -7 | 1.5 | ·
C/C(=N\NC(=S)NCc1ccccc1)c1ccc(C(C)(C)C)cc1 | 63* | 26 | 11* | 0 | 1.4 | 5
Cc1ccc(C2(CCNS(=O)(=O)c3ccc(C)cc3)CCOC(C(C)C)C2)cc1 (stereo not drawn) | 53 | -25 | 15* | 2 | -1.9 | 5
NC(=S)N/N=C1\CCSc2ccc(Cl)cc21 | · | · | · | · | -0.035 | ·
O=C(CSc1nc(-c2ccccc2)cs1)Nc1ccccc1[N+](=O)[O-] | 5 | -31 | 13* | 4 | 0.011 | 3
O=C(COc1ccccc1)OC(C(=O)c1ccccc1)c1ccccc1 (stereo not drawn) | 5 | -45 | 12* | -4 | 0.87 | 25
Cc1ccc(OCCCCNC2CCCCC2)c(C)c1 | 25 | · | 1 | · | 0.27 | ·
CCC1(C)CC(CCNS(=O)(=O)c2ccc(C)cc2)(c2ccc(C)cc2)CCO1 (stereo not drawn) | 22 | -53 | 16* | -15 | -0.17 | 4
CCC(Sc1nc(N)cc(=O)[nH]1)C(=O)Nc1cc(C)on1 (stereo not drawn) | -20 | · | 0 | · | -0.55 | ·
Cn1c(=O)c2c(ncn2CC(=O)OCC(=O)NC(c2ccccc2)c2ccccc2)n(C)c1=O | 17 | -38 | 14* | -4 | -0.15 | 1
O=C(C1=C[C@H](C2CC2)C[C@H](OCCCCO)O1)N1CCOCC1 | 3 | · | 4 | · | -0.032 | ·
O=C(CN(Cc1ccccc1)S(=O)(=O)c1ccc(F)cc1)NCCC1=CCCCC1 | -5 | -43 | 5 | -4 | -0.65 | ·
CCOCCCNC(=S)N1CCCN(c2nc3c(C)c(C)ccc3cc2C#N)CC1 | 74* | · | 22* | · | -0.7 | 7
CN(CCOc1ccc(-c2ccn(S(=O)(=O)c3cccc4ccccc34)n2)cc1)c1ccccn1 | -4 | 20 | 0 | -3 | · | ·
CCOC(=O)CSc1nc(-c2ccccc2)nc2ccc(F)cc12 | -8 | -44 | 13* | 6 | · | 3
O=C(O)CSc1ccnc2cc(Cl)ccc12 | · | · | · | · | 0.89 | ·
COc1cccc(NC(=S)NCc2ccc3c(c2)cc(C)n3C)c1 | 20 | · | 12* | · | -0.58 | 6
COc1ccc(N2CCN(C(=S)Nc3ccc(C)cc3)CC2)cc1 | -3 | · | 3 | · | 1.1 | ·
CCn1c2ccccc2c2cc(NC(=O)COC(=O)c3cc(Cl)c(N)cc3OC)ccc21 | · | · | · | · | 0.29 | ·
CC(C)Cc1csc(NC(=O)c2ccccc2Cl)c1C(=O)O | -29 | -37 | 7 | 5 | -0.12 | ·
Cc1ccc(S(=O)(=O)N(C)C)cc1-n1c(SCC(=O)Nc2ccc(F)c(F)c2F)nc2ccccc2c1=O | -18 | -28 | 8 | 0 | -1.1 | ·
SMILES | WT yeast gro inh | Yeast growth inh | RAM network inh | Yeast lifespan up | KCC2 mod | RAM efflux-def
CC(=O)N/N=C(\C)C1COc2ccccc2O1 (stereo not drawn) | · | · | · | · | 0.2 | ·
COc1ccc2[nH]c3c(=O)n4c(nc3c2c1)SCCC4 | -2 | · | 6 | · | -1.3 | ·
CC1=C([N+](=O)[O-])C(c2ccccc2C(F)(F)F)NC(=O)N1C (stereo not drawn) | · | · | · | · | 0.84 | ·
O=C1COc2ccc(C(=O)COC(=O)CNC(=O)C3CCCCC3)cc2N1 | -11 | · | 0 | · | 0.89 | ·
Cc1ccc(CN2CCSc3ccc(C(=O)NCc4ccco4)cc32)cc1 | 33 | · | 14* | · | -1.1 | 2
O=c1[nH]cnc2c1N=C(c1cccc([N+](=O)[O-])c1)CC(c1ccccc1)N2 (stereo not drawn) | 4 | · | 1 | · | -1.5 | ·
Cc1cc(C)c(OCCNC(=O)c2ccccc2Sc2ccccc2C#N)c(C)c1 | 24 | -35 | 20* | 2 | -0.86 | 5
Cc1noc(C)c1COc1cccc(C(=O)Nc2ccc(OCc3ccccc3)cc2)c1 | 7 | -36 | 12* | -11 | -1.1 | 7
Cc1ccc(/C=C2\SC(=S)N(C(Cc3ccccc3)C(=O)O)C2=O)cc1 (stereo not drawn) | -33 | -48 | 17* | 8 | -3.5* | 10
Cc1cc(Oc2ccc(Cl)cc2)nc(-c2ccccc2O)n1 | 16 | -41 | 14* | -11 | 0.64 | 2
COc1cc(OC)cc(C(=O)Nc2nnc(Cc3ccc(OC)c(OC)c3)s2)c1 | 13 | · | 4 | · | -0.021 | ·
O=C(Nc1ccc(Cl)c(Cl)c1)Nc1ccccc1O | · | · | · | · | -1.2 | ·
O=C(c1ccco1)N1N=C(c2cccs2)CC1c1ccc(F)cc1 (stereo not drawn) | 3 | -7 | 1 | -5 | -0.44 | ·
CC(=O)c1cccc(NC(=O)c2ccc3c(Cl)c4c(nc3c2)CCCC4)c1 | 18 | -35 | 4 | -1 | 0.7 | ·
CCOC(=O)C1(CCOc2ccccc2)CCN(C(=O)c2ccc(-n3cccn3)cc2)CC1 | 43 | · | 19* | · | -0.8 | 1
O=C(CSc1ccc(-c2ccccc2)nn1)N1CCCCC1 | 13 | · | 0 | · | -0.32 | ·
CN(CC(=O)NCc1ccccn1)S(=O)(=O)c1ccc2ccccc2c1 | 2 | · | 2 | · | -0.014 | ·
CCOc1cc(CNc2ccc(CNc3ncn[nH]3)cc2)ccc1OCc1ccccc1 | -4 | -11 | 12* | -5 | 0.034 | 7
O=C(O)COc1ccc(/C=N/n2c(COc3ccccc3)nc3ccccc3c2=O)cc1 | -5 | 5 | 13* | 1 | 0.86 | 3
c1ccc(CN=C2NN=C(c3ccccc3)CS2)cc1 | 1 | · | 5 | · | 0.59 | ·
COc1ccc(O[C@H]2C=C[C@@H](c3ccccc3)O[C@@H]2COC(=O)CC/C(C)=N/O[C@@H](C)c2cc(-c3c(C)cc(C)cc3C)no2)cc1 | -11 | -43 | 21* | 2 | 0.19 | 4
CSCCC(NC(=O)c1ccc(Cl)cc1Cl)C(=O)OCC(N)=O (stereo not drawn) | · | · | · | · | -0.13 | ·
O=C(c1cccs1)N(CC1CCCO1)c1nc(-c2ccccc2)cs1 (stereo not drawn) | 38 | -32 | 16* | -9 | -2.9 | 2

Compound activity deposited in PubChem BioAssay by several laboratories.
